From PubChem
PostGolgi ctrl – yeast control strain growth, post-Golgi counter-screen | actives 5% (n = 98,000) | inhibition, % at 10 µM | AID 738 | efflux-deficient yeast background strain, growth absorbance A615, 16 h
EphB4 ephrin blk – EphB4-ephrin-B2 interaction antagonism; P54760; EphB4 LBD / TNYL-RAW-Alexa532 peptide, fluorescence polarization; inhibition, % at 7 µM; AID 720; actives 0.15% (n = 97,000);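 active means inhibition above the screen-wide mean inhibition plus 3 SD, cut at about 15% in these data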;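 further: 0% = DMSO wells and 100% = excess unlabeled TNYL-RAW peptide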
PostGolgi yeast – growth inhibition of a yeast mutant, post-Golgi transport screen; post-Golgi transport phenotypic cell assay; inhibition, % at 10 µM; actives 0.9% (n = 98,000); AID 739;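 further: yeast cells grown in 1536-well plates; yeast grown about 18 h at 30C before absorbance read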
Plk1 PBD FP – inhibitors of human Plk1 polo box domain binding; actives 0.13% (n = 97,000); inhibition, %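 (tested at about 20 µM)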; P53350; Plk1 PBD phosphopeptide binding, fluorescence polarization; in the data active means inhibition above about 34%, passing the limit was not always enough
Target sequence (P53350 whole entry, looked up, the tested form may be a part): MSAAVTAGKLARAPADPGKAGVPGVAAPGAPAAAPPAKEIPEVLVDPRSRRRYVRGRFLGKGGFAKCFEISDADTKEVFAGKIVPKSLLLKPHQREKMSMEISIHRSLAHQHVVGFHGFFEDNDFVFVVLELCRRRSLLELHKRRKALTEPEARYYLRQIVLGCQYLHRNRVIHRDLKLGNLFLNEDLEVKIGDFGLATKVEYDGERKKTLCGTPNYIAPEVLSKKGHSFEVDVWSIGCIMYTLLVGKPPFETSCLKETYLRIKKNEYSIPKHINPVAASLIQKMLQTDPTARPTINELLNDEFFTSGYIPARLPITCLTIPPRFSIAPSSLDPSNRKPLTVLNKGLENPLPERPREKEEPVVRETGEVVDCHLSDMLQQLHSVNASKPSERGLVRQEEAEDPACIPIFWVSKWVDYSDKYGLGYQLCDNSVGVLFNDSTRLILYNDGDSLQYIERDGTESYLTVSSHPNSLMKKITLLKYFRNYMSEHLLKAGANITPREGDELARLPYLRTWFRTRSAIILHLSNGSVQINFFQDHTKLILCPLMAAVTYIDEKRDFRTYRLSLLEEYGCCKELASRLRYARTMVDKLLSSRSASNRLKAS
HIV Rev-RRE inh – inhibitors of HIV-1 Rev-RRE RNA interaction; Rev peptide-RRE RNA binding, FRET; inhibition, % at 8 µM; actives 0.79% (n = 97,000); AID 704;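 active means inhibition above the screen-wide mean plus 3 SD, cut at about 35% in these data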;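 further: 0% = median DMSO wells and 100% = median Neomycin B control wells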
Target sequence (P05866 whole entry, looked up): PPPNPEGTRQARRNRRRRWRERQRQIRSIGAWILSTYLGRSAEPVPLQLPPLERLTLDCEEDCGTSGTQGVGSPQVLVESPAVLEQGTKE
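Test system: Cy5-tagged RRE RNA duplex with fluorescein-tagged Rev peptide; Probe or stimulus: labelled Rev peptide; Schedule: 5 min preincubation and 15 min binding, 25 °C; Signal: FRET fluorescence readout; Evaluation: % inhibition from 671/540 nm acceptor-to-donor ratio, scaled between controls; Control set: DMSO and neomycin B.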
PLK1 kinase inh – PLK1 (human) kinase inhibition | recombinant PLK1 kinase, TR-FRET peptide phosphorylation | inhibition, % at 10 µM | actives 0.53% (n = 97,000) | AID 619;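 active means inhibition of 50% or more in the single-concentration screen; inactive means inhibition below 50%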;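 further: 0% = DMSO max control and 100% = H-89 dihydrochloride min control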
Active calls of the source: *. The list is not random: actives were taken first. Their share in the collection is about 6.4%. Unless noted, no stated cut-off is given here; in the data, active means inhibition above about 30%; inactive means the rest.

Results for O=C(c1cc2ccccc2o1)c1cccs1 ?
PostGolgi ctrl: 31.3*; EphB4 ephrin blk: -2.7; PostGolgi yeast: -2.0; Plk1 PBD FP: -2.6; HIV Rev-RRE inh: 2.9; PLK1 kinase inh: -15.3

Results for N#Cc1ccccc1Sc1ccccc1C(=O)Nc1ccc(Br)cc1 ?
PostGolgi ctrl: 37.0*; EphB4 ephrin blk: 1.2; PostGolgi yeast: 26.1; Plk1 PBD FP: 49.4; HIV Rev-RRE inh: 0.7; PLK1 kinase inh: -112.2

Results for O=C(Nc1ncc(Cc2ccccc2)s1)C1COc2ccccc2O1 (centres undefined) ?
PostGolgi ctrl: 7.2; EphB4 ephrin blk: 6.9; PostGolgi yeast: -6.7; Plk1 PBD FP: -13.0; HIV Rev-RRE inh: 3.1; PLK1 kinase inh: -11.3

What do the screens show for `COc1ccc(NC(C)C(=O)Nc2ccc(C(C)(C)C)cc2)cc1Cl` (centres undefined)?
PostGolgi ctrl: 33.9*; EphB4 ephrin blk: 4.7; PostGolgi yeast: -4.5; Plk1 PBD FP: -11.8; HIV Rev-RRE inh: 5.2; PLK1 kinase inh: -8.5

What do the screens show for `O=C(CSc1ncn[nH]1)Nc1nnc(-c2ccccc2)s1`?
PostGolgi ctrl: 5.9; EphB4 ephrin blk: 0.2; PostGolgi yeast: -0.8; Plk1 PBD FP: 9.3; HIV Rev-RRE inh: 2.8; PLK1 kinase inh: 62.6*

Results for CCOC(=O)c1oc2nc(CC(C)C)c3c(c2c1N)CCC3 ?
PostGolgi ctrl: 25.5; EphB4 ephrin blk: -2.4; PostGolgi yeast: 3.3; Plk1 PBD FP: 2.3; HIV Rev-RRE inh: -1.3; PLK1 kinase inh: -18.1

How did CCN1CCCC1CN(Cc1cc2cc(C)ccc2[nH]c1=O)C(=O)Nc1ccccc1OC (centres undefined) do in these assays?
PostGolgi ctrl: 33.9*; EphB4 ephrin blk: 7.2; PostGolgi yeast: 6.9; Plk1 PBD FP: -9.5; HIV Rev-RRE inh: 12.1; PLK1 kinase inh: -1.6

Results for CC(=O)Nc1ccc(S(=O)(=O)N2CCN(c3cccc(C)c3C)CC2)cc1 ?
PostGolgi ctrl: 50.6*; EphB4 ephrin blk: -10.9; PostGolgi yeast: 2.2; Plk1 PBD FP: -18.6; HIV Rev-RRE inh: 7.9; PLK1 kinase inh: 7.5

Results for C=CCn1c(COc2ccccc2F)nnc1SCC(=O)Nc1cc2oc3ccccc3c2cc1OC ?
PostGolgi ctrl: 15.1; EphB4 ephrin blk: -2.0; PostGolgi yeast: 1.7; Plk1 PBD FP: 2.4; HIV Rev-RRE inh: 0.7; PLK1 kinase inh: -10.9

What do the screens show for `COc1ccc2c(c1)c(=O)oc1cc(OCC(=O)N3CCCC(C)C3)ccc12` (centres undefined)?
PostGolgi ctrl: 59.2*; EphB4 ephrin blk: -3.5; PostGolgi yeast: 5.5; Plk1 PBD FP: 5.2; HIV Rev-RRE inh: 1.7; PLK1 kinase inh: -8.6

What do the screens show for `Cc1cc(C)n(C(=O)COc2ccc(Cl)cc2Cl)n1`?
EphB4 ephrin blk: 0.2; Plk1 PBD FP: -19.0; HIV Rev-RRE inh: -0.2; PLK1 kinase inh: -6.4

How did CC1(C)Cc2c(C#N)c(NCCCO)nc(-c3ccccc3)c2CO1 do in these assays?
PostGolgi ctrl: 85.3*; EphB4 ephrin blk: -3.5; PostGolgi yeast: -15.1; Plk1 PBD FP: -5.4; HIV Rev-RRE inh: 4.4; PLK1 kinase inh: 66.8*

What do the screens show for `Cc1ccc(Sc2nnc(Cc3ccccc3)c3ccccc23)cc1`?
PostGolgi ctrl: 33.8*; EphB4 ephrin blk: -7.0; PostGolgi yeast: 8.7; Plk1 PBD FP: 10.5; HIV Rev-RRE inh: 9.4; PLK1 kinase inh: -5.7

Results for Cc1ccc(-c2cc(C(=O)Nc3cnn(C45CC6CC(CC(C6)C4)C5)c3)no2)cc1 ?
PostGolgi ctrl: 8.3; EphB4 ephrin blk: 3.7; PostGolgi yeast: -9.0; Plk1 PBD FP: -12.9; HIV Rev-RRE inh: 0.3; PLK1 kinase inh: -9.7

What do the screens show for `CC1CCN(c2nc3c(c(=O)[nH]c(=O)n3C)n2Cc2ccccc2Cl)CC1`?
PostGolgi ctrl: 39.6*; EphB4 ephrin blk: 0.2; PostGolgi yeast: -0.7; Plk1 PBD FP: -28.1; HIV Rev-RRE inh: 4.3; PLK1 kinase inh: 2.8

Results for CCOc1ccc(N(C(C)=O)c2nc(C)cc(C)c2C#N)cc1 ?
EphB4 ephrin blk: 0.6; Plk1 PBD FP: 6.1; HIV Rev-RRE inh: 5.0; PLK1 kinase inh: -5.5

How did Oc1ccc(N2CCN(C(c3ccncc3)c3nnnn3C3CCCC3)CC2)cc1 (centres undefined) do in these assays?
PostGolgi ctrl: 6.4; EphB4 ephrin blk: 3.2; PostGolgi yeast: 2.5; Plk1 PBD FP: -12.3; HIV Rev-RRE inh: 3.1; PLK1 kinase inh: 1.1

What do the screens show for `Cc1ccc(S(=O)(=O)NC(CC(C)C)C(=O)Nc2nccs2)cc1` (centres undefined)?
PostGolgi ctrl: 8.3; EphB4 ephrin blk: 0.1; PostGolgi yeast: -7.2; Plk1 PBD FP: -40.5; HIV Rev-RRE inh: 2.0; PLK1 kinase inh: -7.2

Results for COc1cc2c(cc1NC(=O)CN1C(=O)NC3(CCc4ccccc43)C1=O)oc1ccccc12 (centres undefined) ?
PostGolgi ctrl: 38.4*; PostGolgi yeast: 7.7

What do the screens show for `O=C(CCCSc1nc2ccccc2[nH]1)N1CCN(c2ccccc2)CC1`?
PostGolgi ctrl: -0.1; EphB4 ephrin blk: 3.5; PostGolgi yeast: -9.0; Plk1 PBD FP: -21.9; HIV Rev-RRE inh: 1.8; PLK1 kinase inh: -3.8

How did NCCCCCc1nnc(SCc2ccc(Cl)c(Cl)c2)o1 do in these assays?
PostGolgi ctrl: 5.9; EphB4 ephrin blk: 2.1; PostGolgi yeast: -19.1; Plk1 PBD FP: 30.8; HIV Rev-RRE inh: -1.6; PLK1 kinase inh: -6.8

How did CN(C)c1nccc(N(Cc2ccccc2)Cc2ccccc2)c1C#N do in these assays?
PostGolgi ctrl: 30.5*; EphB4 ephrin blk: 5.4; PostGolgi yeast: -0.3; Plk1 PBD FP: -17.4; HIV Rev-RRE inh: 3.5; PLK1 kinase inh: -7.3

What do the screens show for `CC1CCCC(NS(=O)(=O)c2ccc3c(c2)OCCO3)C1C` (centres undefined)?
PostGolgi ctrl: 55.4*; EphB4 ephrin blk: -11.6; PostGolgi yeast: -6.8; Plk1 PBD FP: 9.9; HIV Rev-RRE inh: 13.2; PLK1 kinase inh: -9.3

What do the screens show for `Clc1ccc(OCCOCCN2CCCCC2)c(Br)c1`?
PostGolgi ctrl: 26.1; EphB4 ephrin blk: -5.9; PostGolgi yeast: 42.2*; Plk1 PBD FP: 1.1; HIV Rev-RRE inh: -8.4; PLK1 kinase inh: 2.9

What do the screens show for `O=S(=O)(c1ccccc1)N1CCN(C2CCN(Cc3ccccc3)CC2)CC1`?
PostGolgi ctrl: 6.3; EphB4 ephrin blk: -1.3; PostGolgi yeast: 11.6; Plk1 PBD FP: 18.7; HIV Rev-RRE inh: 2.2; PLK1 kinase inh: -3.6

How did O=C(CNS(=O)(=O)c1cccc2nsnc12)NCc1ccc(Cl)cc1 do in these assays?
PostGolgi ctrl: -4.0; PostGolgi yeast: -2.6

Results for O=C(c1ccc(Br)o1)N1CCN(c2ccc3nnc(-c4ccc(F)cc4)n3n2)CC1 ?
PostGolgi ctrl: 12.3; EphB4 ephrin blk: -3.0; PostGolgi yeast: -1.7; Plk1 PBD FP: 28.6; HIV Rev-RRE inh: -3.3; PLK1 kinase inh: -7.2

Results for COc1c(S(=O)(=O)n2nc(C)cc2C)ccc(Cl)c1Cl ?
PostGolgi ctrl: 31.1*; EphB4 ephrin blk: 6.3; PostGolgi yeast: -2.3; Plk1 PBD FP: -15.4; HIV Rev-RRE inh: 10.7; PLK1 kinase inh: -7.3
